Measurements as given in ChEMBL document CHEMBL1275383, “Synthesis and antioxidant properties of pulvinic acids analogues” (Bioorg Med Chem, 2010).
The source made the active and inactive calls. The rule behind the calls is not given here.

Experiments:
Type in all cases: functional
[1] = test system: Radical scavenging activity; assay: Antioxidant activity assessed as DPPH free radical scavenging activity by measuring [DPPH]/antioxidant EC50 ratio measured every 5 mins for 1 hr
Method in brief: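 DPPH (200 µM ethanol stock, 100 µM final) mixed 1:1 with compound in ethanol, 10 concentrations (0–1 10^-3 M), duplicate. Read at 515 nm every 5 min for 1 h; % remaining DPPH at steady state plotted against antioxidant/DPPH molar ratio to give EC50. Reported as antiradical power; no value if steady state not reached within 1 h.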

[2] = Antioxidant activity assessed as protection against Fenton oxidation-induced thymidine degradation in 11.4 mM phosphate buffer at 100 uM by competitive immuno-enzymatic assay
[3] = Antioxidant activity assessed as protection against 340 Gy gamma-radiation-induced thymidine degradation in 12.5 mM phosphate buffer at 50 uM by competitive immuno-enzymatic assay
Method in brief: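 Thymidine at 15 µM with compound at 50 µM, 12.5 mM phosphate buffer, given 340 Gy from a 137Cs source. Remaining intact thymidine measured by competitive immunoassay with anti-thymidine monoclonal antibody; duplicate, averaged.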

[4] = Antioxidant activity assessed as protection against UV/H2O2-induced thymidine degradation in 12.5 mM phosphate buffer at 100 uM by competitive immuno-enzymatic assay
Method in brief: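 Thymidine at 70 µM with compound at 100 µM and H2O2 at 5 mM in 12.5 mM phosphate buffer, irradiated at 254 nm, 1.75 J cm-2. Intact thymidine quantified by competitive anti-thymidine monoclonal antibody immunoassay; duplicate, averaged.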

[5] = Antioxidant activity against ABTS radical assessed as Trolox equivalent
[6] = Antioxidant activity assessed as beta-carotene bleaching activity at 116 uM after 4 hrs by spectrophotometry relative to contro
Method in brief: (§1)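 Emulsion of β-carotene, linoleic acid and Tween 40 in oxygen-saturated water added to compound in ethanol (24 or 116 µM). Incubated at 50 °C, absorbance at 470 nm read at zero and followed over 4 h. % protection = [1 − (A0 − At)/(Ac0 − Act)] × 100 versus no-compound control; triplicate, averaged.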

[7] = Antioxidant activity assessed as beta-carotene bleaching activity at 24 uM after 4 hrs by spectrophotometry relative to control; method in brief: as §1

Compound | Ratio [1] | Activity [2] [%] | Activity [3] [%] | Activity [4] [%] | Activity [5] [mM] | Activity [6] | Activity [7]
COC(=O)/C(=C1/OC(=O)C(c2ccc(OC)cc2)=C1O)c1ccoc1 | 3.35 | 13.8 | 77 | 36 | 1.06 |  | 
O=C(O)c1cc(O)c(O)c(O)c1 | 11.7 |  |  |  | 1.36 |  | 
COC(=O)/C(=C1/OC(=O)C(c2ccc(OC)cc2)=C1O)c1cccc(C(F)(F)F)c1 | 4.08 | 33.9 | 46.3 | 35.8 | 2.75 |  | 
COC(=O)/C=C1\OC(=O)C(c2ccc([N+](=O)[O-])cc2)=C1O |  | 40.7 | 58.5 | 31.5 | 18.7 |  | 
COC(=O)/C(=C1/OC(=O)C(c2ccc(OC)cc2)=C1O)c1cccc(O)c1 | 3.68 | 91.6 | 34.2 | 50 | 1.56 |  | 
COC(=O)/C=C1\OC(=O)C(c2ccc(C)cc2)=C1O | 2.56 | 14.1 | 30 | 52.7 | 6.51 |  | 
COC(=O)/C=C1\OC(=O)C(c2ccc(Br)cc2)=C1O | 1.17 | 27.1 | 51.7 | 41.2 | 17.7 |  | 
COC(=O)/C(=C1/OC(=O)C(c2ccc(OC)cc2)=C1O)c1ccccc1 | 3.2 | 58 | 46.4 | 42.9 | 1.67 |  | 
COC(=O)/C=C1\OC(=O)C(c2cccs2)=C1O |  | 0 | 51.4 | 23.6 |  |  | 
COC(=O)[C@H](O)[C@H]1OC(=O)C(c2ccc(F)cc2)=C1O | 4.2 | 55.2 | 39 | 55.3 | 2.94 |  | 
COC(=O)[C@H](O)[C@H]1OC(=O)C(c2ccccc2)=C1O | 3.57 | 31 | 62 | 33.2 | 1.94 | > 44% | 
COC(=O)[C@H](O)[C@H]1OC(=O)C(c2ccc(Br)cc2)=C1O | 2.81 | 37.6 | 60.2 | 37.3 | 4.91 |  | 
COC(=O)[C@H](O)[C@H]1OC(=O)C(c2ccc([N+](=O)[O-])cc2)=C1O |  | 70.7 | 60.9 | 33.4 | 24.6 |  | 
COC(=O)/C(=C1/OC(=O)C(c2ccc(OC)cc2)=C1O)c1ccc(Cl)cc1 | 3.37 | 41.7 | 22.6 | 45 | 3.97 |  | 
COC(=O)[C@H](O)[C@H]1OC(=O)C(c2ccc(OC)cc2)=C1O | 3.44 | 25.8 | 87.4 | 24.9 | 1.55 |  | 
Cc1c(C)c2c(c(C)c1O)CCC(C)(C(=O)O)O2 (stereo not given) |  | 11.7 | 5.2 | 4.4 |  |  | 

Compound | Ratio [1] | Activity [2] [%] | Activity [3] [%] | Activity [4] [%] | Activity [5] [mM] | Activity [6] | Activity [7]
COC(=O)/C(=C1/OC(=O)C(c2ccc(OC)cc2)=C1O)c1ccc(C(C)=O)cc1 | 3.27 | 41.1 | 34.3 | 41.1 | 6.18 | Active | Active
COC(=O)/C=C1\OC(=O)C(c2ccccc2)=C1O | 3.22 | 45.8 | 69.4 | 37.7 | 46.2 |  | 
COC(=O)/C=C1\OC(=O)C(c2ccc(F)cc2)=C1O | 1.97 | 28.3 | 52.9 | 69.3 |  |  | 
COC(=O)[C@H](O)[C@H]1OC(=O)C(c2ccc(C)cc2)=C1O | 3.27 | 7 | 42.7 | 43.8 | 1.54 |  | 
COC(=O)/C(=C1/OC(=O)C(c2ccc(OC)cc2)=C1O)c1ccccc1C(F)(F)F |  | 14.8 | 17.6 | 46.1 | 12.1 | Active | 
COC(=O)/C=C1\OC(=O)C(C(=O)OCc2ccccc2)=C1O | 0.93 | 0.3 | 23.1 | 13.9 | 18.5 |  | 
COC(=O)/C(=C1/OC(=O)C(c2ccc(OC)cc2)=C1O)c1ccsc1 | 2.97 | 45.2 | 76 | 34.8 | 2.69 |  | 
COC(=O)/C=C1\OC(=O)C(c2ccc(O)cc2)=C1O | 2.85 | 82.7 | 57.2 | 32.6 | 0.48 |  | 
COC(=O)[C@H](O)[C@H]1OC(=O)C(C(=O)OCc2ccccc2)=C1O |  | 2.6 | 47.9 | 16.8 | 43.3 |  | 
COC(=O)[C@H](O)[C@H]1OC(=O)C(C(C)=O)=C1O |  | 0 | 5.6 | 7.4 | 82.7 |  | 
COC(=O)/C=C1\OC(=O)C(c2ccc(OC)cc2)=C1O | 3.6 | 32 | 73.8 | 30.7 | 1.31 | > 44% | 
COC(=O)[C@H](O)[C@H]1OC(=O)C(c2ccc(O)cc2)=C1O | 3 | 93.4 | 63.7 | 29.4 | 0.6 |  | 
COC(=O)[C@H](O)[C@H]1OC(=O)C(c2ccc(OCc3ccccc3)cc2)=C1O | 3.12 | 21.1 | 37.4 | 51 | 2.16 |  | 
O=C1O[C@H]([C@@H](O)CO)C(O)=C1O | 4.56 |  |  |  | 0.64 | inactive | inactive
COC(=O)/C(=C1/OC(=O)C(c2ccc(OC)cc2)=C1O)c1ccco1 | 3.42 | 0 | 62 | 28.7 | 1.16 |  | 
COC(=O)[C@H](O)[C@H]1OC(=O)C(c2cccs2)=C1O | 2.25 | 0 | 40.3 | 16.1 |  |  | 
